Source: ChEMBL document CHEMBL3046951, “Volatile constituents from the leaves of Callicarpa japonica Thunb. and their antibacterial activities” (2004)

Assays:
Format in all cases: functional
[1] = system: Bacillus cereus; experiment: Antimicrobial activity against Bacillus cereus ATCC 11778 assessed as growth inhibition rate at 0.34 mg/l after 72 hr by spectrophotometry; conditions: ATCC 11778, 72 h, read-out: GI
How it was run: (§1)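 Pure volatile compounds (purity >95%; one at 90%) were tested against B. cereus ATCC 11778. The strain was grown at 30 °C in nutrient broth for 24 h, then subcultured for 18 h. Optical density was read in a Bioscreen C every 24 h for 72 h, with 10% Tween 80 as the control.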

[2] = system: Bacillus cereus; experiment: Antimicrobial activity against Bacillus cereus ATCC 11778 assessed as growth inhibition rate at 0.068 mg/l after 72 hr by spectrophotometry; conditions: ATCC 11778, 72 h, read-out: GI; how it was run: as §1
[3] = system: Bacillus cereus; experiment: Antimicrobial activity against Bacillus cereus ATCC 11778 assessed as growth inhibition rate at 0.017 mg/l after 72 hr by spectrophotometry; conditions: ATCC 11778, 72 h, read-out: GI; how it was run: as §1
[4] = system: Bacillus cereus; experiment: Antimicrobial activity against Bacillus cereus ATCC 11778 assessed as growth inhibition rate at 6.8 mg/l after 72 hr by spectrophotometry; conditions: ATCC 11778, 72 h, read-out: GI; how it was run: as §1
[5] = system: Bacillus cereus; experiment: Antimicrobial activity against Bacillus cereus ATCC 11778 assessed as growth inhibition rate at 0.68 mg/l after 72 hr by spectrophotometry; conditions: ATCC 11778, 72 h, read-out: GI; how it was run: as §1
[6] = system: Salmonella typhimurium; experiment: Antimicrobial activity against Salmonella enterica subsp. enterica serovar Typhimurium ATCC 14028 assessed as growth inhibition rate at 0.34 mg/l after 72 hr by spectrophotometry; conditions: ATCC 14028, 72 h, read-out: GI
How it was run: (§2)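 Salmonella Typhimurium ATCC 14028 grown in nutrient broth at 30 °C, precultured 24 h, then subcultured 1:100 for 18 h before testing. Single volatile compounds (>95% pure) were added. OD was read every 24 h over 72 h in a Bioscreen C, with 10% Tween 80 as the comparison control.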

[7] = system: Salmonella typhimurium; experiment: Antimicrobial activity against Salmonella enterica subsp. enterica serovar Typhimurium ATCC 14028 assessed as growth inhibition rate at 0.068 mg/l after 72 hr by spectrophotometry; conditions: ATCC 14028, 72 h, read-out: GI; how it was run: as §2
[8] = system: Salmonella typhimurium; experiment: Antimicrobial activity against Salmonella enterica subsp. enterica serovar Typhimurium ATCC 14028 assessed as growth inhibition rate at 0.017 mg/l after 72 hr by spectrophotometry; conditions: ATCC 14028, 72 h, read-out: GI; how it was run: as §2
[9] = system: Salmonella typhimurium; experiment: Antimicrobial activity against Salmonella enterica subsp. enterica serovar Typhimurium ATCC 14028 assessed as growth inhibition rate at 6.8 mg/l after 72 hr by spectrophotometry; conditions: ATCC 14028, 72 h, read-out: GI; how it was run: as §2
[10] = system: Salmonella typhimurium; experiment: Antimicrobial activity against Salmonella enterica subsp. enterica serovar Typhimurium ATCC 14028 assessed as growth inhibition rate at 0.68 mg/l after 72 hr by spectrophotometry; conditions: ATCC 14028, 72 h, read-out: GI; how it was run: as §2
[11] = system: Listeria monocytogenes; experiment: Antimicrobial activity against Listeria monocytogenes ATCC 19111 assessed as growth inhibition rate at 3.4 mg/l after 72 hr by spectrophotometry; conditions: ATCC 19111, 72 h, read-out: GI
How it was run: (§3)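 L. monocytogenes was grown at 30 °C in tryptic soy broth, subcultured for 18 h, and exposed to pure volatile compounds (>95% purity). Growth was followed by Bioscreen C optical density every 24 h for 72 h against a 10% Tween 80 control.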

[12] = system: Escherichia coli; experiment: Antimicrobial activity against Escherichia coli O157:H7 ATCC 43894 assessed as growth inhibition rate at 0.34 mg/l after 72 hr by spectrophotometry; conditions: O157:H7 ATCC 43894, 72 h, read-out: GI
[13] = system: Escherichia coli; experiment: Antimicrobial activity against Escherichia coli O157:H7 ATCC 43894 assessed as growth inhibition rate at 0.068 mg/l after 72 hr by spectrophotometry; conditions: O157:H7 ATCC 43894, 72 h, read-out: GI
[14] = system: Escherichia coli; experiment: Antimicrobial activity against Escherichia coli O157:H7 ATCC 43894 assessed as growth inhibition rate at 0.017 mg/l after 72 hr by spectrophotometry; conditions: O157:H7 ATCC 43894, 72 h, read-out: GI
[15] = system: Escherichia coli; experiment: Antimicrobial activity against Escherichia coli O157:H7 ATCC 43894 assessed as growth inhibition rate at 6.8 mg/l after 72 hr by spectrophotometry; conditions: O157:H7 ATCC 43894, 72 h, read-out: GI
[16] = system: Escherichia coli; experiment: Antimicrobial activity against Escherichia coli O157:H7 ATCC 43894 assessed as growth inhibition rate at 0.68 mg/l after 72 hr by spectrophotometry; conditions: O157:H7 ATCC 43894, 72 h, read-out: GI
[17] = system: Staphylococcus aureus; experiment: Antimicrobial activity against Staphylococcus aureus ATCC 25923 assessed as growth inhibition rate at 0.34 mg/l after 72 hr by spectrophotometry; conditions: ATCC 25923, 72 h, read-out: GI
[18] = system: Staphylococcus aureus; experiment: Antimicrobial activity against Staphylococcus aureus ATCC 25923 assessed as growth inhibition rate at 0.068 mg/l after 72 hr by spectrophotometry; conditions: ATCC 25923, 72 h, read-out: GI
[19] = system: Staphylococcus aureus; experiment: Antimicrobial activity against Staphylococcus aureus ATCC 25923 assessed as growth inhibition rate at 0.017 mg/l after 72 hr by spectrophotometry; conditions: ATCC 25923, 72 h, read-out: GI
[20] = system: Staphylococcus aureus; experiment: Antimicrobial activity against Staphylococcus aureus ATCC 25923 assessed as growth inhibition rate at 6.8 mg/l after 72 hr by spectrophotometry; conditions: ATCC 25923, 72 h, read-out: GI
How it was run: (§4)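 Staphylococcus aureus ATCC 25923 grown at 37 °C in tryptic soy broth, using an 18 h subculture of a 24 h culture. Individual leaf-volatile compounds (>95% purity) were tested. Bioscreen C optical density was recorded every 24 h for 72 h and compared with a 10% Tween 80 control.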

[21] = system: Staphylococcus aureus; experiment: Antimicrobial activity against Staphylococcus aureus ATCC 25923 assessed as growth inhibition rate at 0.68 mg/l after 72 hr by spectrophotometry; conditions: ATCC 25923, 72 h, read-out: GI; how it was run: as §4
[22] = system: Vibrio parahaemolyticus; experiment: Antimicrobial activity against Vibrio parahaemolyticus ATCC 33844 assessed as growth inhibition rate at 3.4 mg/l after 72 hr by spectrophotometry; conditions: ATCC 33844, 72 h, read-out: GI
How it was run: (§5)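 Vibrio parahaemolyticus ATCC 33844 grown at 37 °C in tryptic soy broth with 3% (w/v) NaCl, using an 18 h subculture of a 24 h culture. Pure compounds (>95% purity) were tested. Bioscreen C optical density was read every 24 h for 72 h against a 10% Tween 80 control.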

[23] = system: Salmonella typhimurium; experiment: Antimicrobial activity against Salmonella enterica subsp. enterica serovar Typhimurium ATCC 14028 assessed as growth inhibition rate at 3.4 mg/l after 72 hr by spectrophotometry; conditions: ATCC 14028, 72 h, read-out: GI; how it was run: as §2
[24] = system: Escherichia coli; experiment: Antimicrobial activity against Escherichia coli O157:H7 ATCC 43894 assessed as growth inhibition rate at 3.4 mg/l after 72 hr by spectrophotometry; conditions: O157:H7 ATCC 43894, 72 h, read-out: GI
[25] = system: Staphylococcus aureus; experiment: Antimicrobial activity against Staphylococcus aureus ATCC 25923 assessed as growth inhibition rate at 3.4 mg/l after 72 hr by spectrophotometry; conditions: ATCC 25923, 72 h, read-out: GI; how it was run: as §4
[26] = system: Listeria monocytogenes; experiment: Antimicrobial activity against Listeria monocytogenes ATCC 19111 assessed as growth inhibition rate at 6.8 mg/l after 72 hr by spectrophotometry; conditions: ATCC 19111, 72 h, read-out: GI; how it was run: as §3
[27] = system: Listeria monocytogenes; experiment: Antimicrobial activity against Listeria monocytogenes ATCC 19111 assessed as growth inhibition rate at 0.68 mg/l after 72 hr by spectrophotometry; conditions: ATCC 19111, 72 h, read-out: GI; how it was run: as §3
[28] = system: Vibrio parahaemolyticus; experiment: Antimicrobial activity against Vibrio parahaemolyticus ATCC 33844 assessed as growth inhibition rate at 6.8 mg/l after 72 hr by spectrophotometry; conditions: ATCC 33844, 72 h, read-out: GI; how it was run: as §5
[29] = system: Vibrio parahaemolyticus; experiment: Antimicrobial activity against Vibrio parahaemolyticus ATCC 33844 assessed as growth inhibition rate at 0.68 mg/l after 72 hr by spectrophotometry; conditions: ATCC 33844, 72 h, read-out: GI; how it was run: as §5
[30] = system: Listeria monocytogenes; experiment: Antimicrobial activity against Listeria monocytogenes ATCC 19111 assessed as growth inhibition rate at 0.34 mg/l after 72 hr by spectrophotometry; conditions: ATCC 19111, 72 h, read-out: GI; how it was run: as §3
[31] = system: Listeria monocytogenes; experiment: Antimicrobial activity against Listeria monocytogenes ATCC 19111 assessed as growth inhibition rate at 0.068 mg/l after 72 hr by spectrophotometry; conditions: ATCC 19111, 72 h, read-out: GI; how it was run: as §3
[32] = system: Listeria monocytogenes; experiment: Antimicrobial activity against Listeria monocytogenes ATCC 19111 assessed as growth inhibition rate at 0.017 mg/l after 72 hr by spectrophotometry; conditions: ATCC 19111, 72 h, read-out: GI; how it was run: as §3
[33] = system: Vibrio parahaemolyticus; experiment: Antimicrobial activity against Vibrio parahaemolyticus ATCC 33844 assessed as growth inhibition rate at 0.34 mg/l after 72 hr by spectrophotometry; conditions: ATCC 33844, 72 h, read-out: GI
[34] = system: Vibrio parahaemolyticus; experiment: Antimicrobial activity against Vibrio parahaemolyticus ATCC 33844 assessed as growth inhibition rate at 0.068 mg/l after 72 hr by spectrophotometry; conditions: ATCC 33844, 72 h, read-out: GI
[35] = system: Vibrio parahaemolyticus; experiment: Antimicrobial activity against Vibrio parahaemolyticus ATCC 33844 assessed as growth inhibition rate at 0.017 mg/l after 72 hr by spectrophotometry; conditions: ATCC 33844, 72 h, read-out: GI
[36] = system: Bacillus cereus; experiment: Antimicrobial activity against Bacillus cereus ATCC 11778 assessed as growth inhibition rate at 3.4 mg/l after 72 hr by spectrophotometry; conditions: ATCC 11778, 72 h, read-out: GI; how it was run: as §1

## CC/C=C/C=C/C=O [2,4-HEPTADIENAL]
[1]
  inhibition of growth at 0.34 µg/mL: 1.8%
[2]
  inhibition of growth at 0.068 µg/mL: 1.1%
[3]
  inhibition of growth at 0.017 µg/mL: 0%
[4]
  inhibition of growth at 6.8 µg/mL: 100%
[5]
  inhibition of growth at 0.68 µg/mL: 11%
[6]
  inhibition of growth at 0.34 µg/mL: 8.6%
[7]
  inhibition of growth at 0.068 µg/mL: 8.8%
[8]
  inhibition of growth at 0.017 µg/mL: 5.8%
[9]
  inhibition of growth at 6.8 µg/mL: 88.6%
[10]
  inhibition of growth at 0.68 µg/mL: 18.2%
[11]
  inhibition of growth at 3.4 µg/mL: 34.5%
[12]
  inhibition of growth at 0.34 µg/mL: 1.3%
[13]
  inhibition of growth at 0.068 µg/mL: 0.5%
[14]
  inhibition of growth at 0.017 µg/mL: 0.5%
[15]
  inhibition of growth at 6.8 µg/mL: 27.5%
[16]
  inhibition of growth at 0.68 µg/mL: 4.4%
[17]
  inhibition of growth at 0.34 µg/mL: 2.8%
[18]
  inhibition of growth at 0.068 µg/mL: 0%
[19]
  inhibition of growth at 0.017 µg/mL: 0%
[20]
  inhibition of growth at 6.8 µg/mL: 95.5%
[21]
  inhibition of growth at 0.68 µg/mL: 4.9%
[22]
  inhibition of growth at 3.4 µg/mL: 82.4%
[23]
  inhibition of growth at 3.4 µg/mL: 57.8%
[24]
  inhibition of growth at 3.4 µg/mL: 16.6%
[25]
  inhibition of growth at 3.4 µg/mL: 80.9%
[26]
  inhibition of growth at 6.8 µg/mL: 51.6%
[27]
  inhibition of growth at 0.68 µg/mL: 5.9%
[28]
  inhibition of growth at 6.8 µg/mL: 99%
[29]
  inhibition of growth at 0.68 µg/mL: 11.4%
[30]
  inhibition of growth at 0.34 µg/mL: 1.6%
[31]
  inhibition of growth at 0.068 µg/mL: 0.8%
[32]
  inhibition of growth at 0.017 µg/mL: 0.1%
[33]
  inhibition of growth at 0.34 µg/mL: 6.1%
[34]
  inhibition of growth at 0.068 µg/mL: 5.8%
[35]
  inhibition of growth at 0.017 µg/mL: 5.6%
[36]
  inhibition of growth at 3.4 µg/mL: 92.9%
